Assay results: ChEMBL document CHEMBL1129250, “Interaction of 1,4-dihydropyridine and pyridine derivatives with adenosine receptors: selectivity for A3 receptors” (J Med Chem, 1996); call rule not given here

Key:
Adenosine receptor A2a = Adenosine receptor A2a (Rattus norvegicus, UniProt P30543); test: Displacement of [3H]-CGS- 21680 binding to Adenosine A2A receptor in rat striatal membranes; type: cell membranes, Membrane
Summary of the method: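 Adenosine deaminase (3 units/mL) present during preparation, 30 min preincubation at 30 °C and incubation. At least five competitor concentrations over 3 orders of magnitude.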

Adenosine receptor A3 [1] = target: T1, Adenosine receptor A3 (Rattus norvegicus, UniProt P28647); test: Binding affinity against rat Adenosine A3 receptor from CHO cells; type: cell-based
T1 sequence (P28647 whole entry): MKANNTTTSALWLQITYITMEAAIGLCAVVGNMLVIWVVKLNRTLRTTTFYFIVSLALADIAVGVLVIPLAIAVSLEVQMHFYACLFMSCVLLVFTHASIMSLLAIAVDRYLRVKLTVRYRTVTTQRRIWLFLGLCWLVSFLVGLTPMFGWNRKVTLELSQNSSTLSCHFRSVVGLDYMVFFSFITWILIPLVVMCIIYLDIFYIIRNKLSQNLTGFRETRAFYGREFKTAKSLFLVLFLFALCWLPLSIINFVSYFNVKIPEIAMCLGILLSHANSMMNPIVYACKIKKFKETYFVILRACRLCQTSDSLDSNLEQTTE
Summary of the method: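 CHO cell membranes stably expressing cloned rat A3 receptor. Nonspecific binding defined with 100 μM R-PIA. Filtration assay. IC50 converted to Ki by Cheng–Prusoff.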

[2] = target: T2, Adenosine receptor A3 (Rattus norvegicus) (UniProt P28647); test: Inhibition of adenylyl cyclase by A3 agonist IB-MECA(10e-6M) in CHO cell membranes expressing rat Adenosine A3 receptor; type: functional, cell-based
T2 sequence (whole entry): T1 sequence (P28647 whole entry)
Summary of the method: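 Membranes from CHO cells stably expressing rat A3 receptor. Stimulated with 1 μM forskolin and [α-32P]ATP. Test compounds at 10 μM against the stated IB-MECA concentration. Stop buffer contained [3H]cyclic AMP. Reported as percent inhibition; significance by t-test.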

[3] = target: T3, Equilibrative nucleoside transporter 1 (Rattus norvegicus, UniProt O54698); test: Ability to displace radioligand from Na+ independent Adenosine transporter in rat
T3 sequence (O54698 whole entry): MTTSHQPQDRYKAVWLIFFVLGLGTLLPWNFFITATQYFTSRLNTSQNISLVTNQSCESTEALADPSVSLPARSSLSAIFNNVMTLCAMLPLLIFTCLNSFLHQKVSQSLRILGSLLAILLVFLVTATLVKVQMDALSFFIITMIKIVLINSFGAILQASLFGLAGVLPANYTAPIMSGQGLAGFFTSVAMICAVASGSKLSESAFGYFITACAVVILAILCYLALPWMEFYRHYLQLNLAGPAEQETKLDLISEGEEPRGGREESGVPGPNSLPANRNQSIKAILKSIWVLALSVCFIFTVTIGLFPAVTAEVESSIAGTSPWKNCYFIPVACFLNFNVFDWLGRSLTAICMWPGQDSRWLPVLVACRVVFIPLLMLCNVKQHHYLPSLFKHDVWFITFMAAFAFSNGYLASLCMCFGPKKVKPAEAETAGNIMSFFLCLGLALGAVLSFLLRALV
Summary of the method: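 Rat forebrain membranes incubated 30 min at 23 °C with 0.7 nM [3H]NBI and varying competitor concentrations in 50 mM Tris, pH 7.4. Ki or percent of specific binding displaced.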

[4] = target: T4, Voltage-gated L-type calcium channel (Rattus norvegicus, UniProt P22002+Q02485+P27732); test: Inhibition of [3H]isradipine binding to L-type [Ca2+] channel of rat brain membranes; type: cell membranes, Membrane
Summary of the method: (§1)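 Rat brain membranes (~100 μg protein) incubated 1 h at 25 °C with 0.1 nM [3H]isradipine and varying competitor in 50 mM Tris, pH 7.4. Nonspecific binding with 10 μM nitrendipine.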

Adenosine receptor A3 [5] = target: T5, Adenosine receptor A3 (Homo sapiens, UniProt P0DMS8); test: Displacement of [125]AB-MECA binding to human Adenosine A3 receptor expressed in HEK cells; type: cell-based, HEK293
T5 sequence (P0DMS8 whole entry): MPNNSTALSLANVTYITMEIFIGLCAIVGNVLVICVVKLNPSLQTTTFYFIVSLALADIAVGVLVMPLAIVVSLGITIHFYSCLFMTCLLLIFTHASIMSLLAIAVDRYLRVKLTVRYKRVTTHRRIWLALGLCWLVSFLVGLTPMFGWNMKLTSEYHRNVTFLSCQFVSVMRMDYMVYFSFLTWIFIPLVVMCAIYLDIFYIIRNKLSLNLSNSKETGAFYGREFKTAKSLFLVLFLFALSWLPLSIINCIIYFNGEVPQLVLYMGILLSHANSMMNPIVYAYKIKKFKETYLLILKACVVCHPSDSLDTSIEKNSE

Adenosine receptor A1 = target: T6, Adenosine receptor A1 (Rattus norvegicus, UniProt P25099); test: (§2) Displacement of [3H](R)-PIA binding to Adenosine A1 receptor in rat brain membranes; type: cell membranes
T6 sequence (P25099 whole entry): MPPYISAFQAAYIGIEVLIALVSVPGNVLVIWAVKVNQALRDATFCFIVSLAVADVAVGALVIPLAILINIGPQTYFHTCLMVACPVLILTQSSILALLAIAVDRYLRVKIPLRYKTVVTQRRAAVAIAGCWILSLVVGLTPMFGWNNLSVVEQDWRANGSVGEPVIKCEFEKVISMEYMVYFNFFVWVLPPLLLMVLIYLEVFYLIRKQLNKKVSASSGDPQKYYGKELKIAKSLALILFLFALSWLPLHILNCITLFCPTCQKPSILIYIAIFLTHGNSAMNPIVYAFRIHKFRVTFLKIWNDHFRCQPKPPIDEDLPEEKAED

[6] = target: T7, Adenosine receptor A1 (Rattus norvegicus) (UniProt P25099); test: as §2; type: cell membranes; conditions: concentration not given here
T7 sequence (whole entry): T6 sequence (P25099 whole entry)
Summary of the method: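 Rat cerebral cortex membranes with [3H]-(R)-PIA. Adenosine deaminase (3 units/mL) present during membrane preparation, during a 30 min preincubation at 30 °C and during incubation. Competitor at ≥5 concentrations spanning 3 log units, DMSO ≤2%.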

[7] = target: Adenosine receptor A2a (Rattus norvegicus) (UniProt P30543); test: Displacement of [3H]-CGS- 21680 from Adenosine A2A receptor in rat striatal membranes; type: cell membranes; conditions: Membrane, concentration not given here
Adenosine receptor A2a (Rattus norvegicus), sequence (P30543 whole entry): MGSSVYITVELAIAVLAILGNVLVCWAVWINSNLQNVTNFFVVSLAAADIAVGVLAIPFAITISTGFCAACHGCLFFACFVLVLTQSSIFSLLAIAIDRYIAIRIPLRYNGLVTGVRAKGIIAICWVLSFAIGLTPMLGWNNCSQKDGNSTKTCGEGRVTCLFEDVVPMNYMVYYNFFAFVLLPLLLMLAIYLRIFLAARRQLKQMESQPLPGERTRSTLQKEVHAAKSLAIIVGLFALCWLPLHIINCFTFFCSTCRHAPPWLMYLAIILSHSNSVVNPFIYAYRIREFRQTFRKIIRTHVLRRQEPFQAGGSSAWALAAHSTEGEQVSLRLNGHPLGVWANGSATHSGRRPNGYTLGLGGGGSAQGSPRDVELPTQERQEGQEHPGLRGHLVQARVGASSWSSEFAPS
Summary of the method: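 Rat striatal membranes with [3H]CGS 21680. Adenosine deaminase (3 units/mL) present during preparation, 30 min preincubation at 30 °C and incubation. At least five competitor concentrations over 3 orders of magnitude.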

[8] = target: T4, Voltage-gated L-type calcium channel; test: Inhibition of [3H]-isradipine binding to L-type [Ca2+] channel of rat brain membranes; type: cell membranes, Membrane; summary of the method: as §1

Adenosine receptor A2a, sequence (P30543 whole entry): as above

| Structure (SMILES) | Ki (Adenosine receptor A2a; read-out: Ki) | further results |
| --- | --- | --- |
| CO/C(O)=C1/C(C)=NC(C)=C(C(=O)OCc2ccccc2)C1C (centres undefined) | 9.72 µM | – |
| COC(=O)C1=C(C)NC(C)=C(C(=O)OCCCN2CCC(c3ccccc3)(c3ccccc3)CC2)[C@@H]1c1cccc([N+](=O)[O-])c1 [DEXNIGULDIPINE] | – | Ki (Adenosine receptor A2a): Not Active |
| CCCCC1=C(C(=O)OCC)C(C)/C(=C(/O)OCC)C(C)=N1 (centres undefined) | 38 µM | – |
| COC(=O)C1=C(C)NC(C)=C(C(=O)OCCN(C)Cc2ccccc2)C1c1cccc([N+](=O)[O-])c1 (centres undefined) [NICARDIPINE] | – | Ki (Adenosine receptor A3 [1]): 11 µM; inhibition [2]: 27.2%; Ki [3]: 5.36 µM |
| CCOC(=O)C1=C(c2ccccc2)N=C(C)/C(=C(/O)OCC)C1/C=C/c1ccccc1 (centres undefined) | 4.77 µM | Inhibition [4]: < 10% |
| CCO/C(O)=C1\C(C)=NC(C)=C(C(=O)OC)C1CCc1ccccc1 (centres undefined) | 6.71 µM | – |
| CCO/C(O)=C1\C(C)=NC(C)=C(C(=O)OC)C1c1ccc(O)c(OC)c1 (centres undefined) | 56.8 µM | – |
| CCO/C(O)=C1\C(C)=NC(C)=C(C(=O)OC)C1c1ccc2c(c1)OCO2 (centres undefined) | 5.27 µM | Ki (Adenosine receptor A3 [5]): 4.58 µM; Ki (Adenosine receptor A1): 3.66 µM |
| CCOC(=O)C1=C(C)NC(C)=C(C(=O)OC)C1C#Cc1ccccc1 (centres undefined) | – | Inhibition [4]: 23% |
| CCO/C(O)=C1\C(C)=NC(C)=C(C(=O)OC)C1c1ccc([N+](=O)[O-])cc1 (centres undefined) | 35.6 µM | inhibition [6]: 37% |
| COCCO/C(O)=C1\C(C)=NC(C)=C(C(=O)OC)C1C (centres undefined) | – | inhibition [7]: 37% |
| CCOC(=O)C1=C(C)NC(C)=C(C(=O)OC)C1/C=C/c1ccccc1 (centres undefined) | 49.3 µM | Ki (Adenosine receptor A3 [1]): 12.1 µM; Ki (Adenosine receptor A3 [5]): 0.67 µM; Ki (Adenosine receptor A1): 16.1 µM; Ki [8]: 0.694 µM |
| CCO/C(O)=C1\C(C)=NC(C)=C(C(=O)OC)C1c1ccc(OC)cc1 (centres undefined) | 12.7 µM | – |
| CCCC1C(C(=O)OCC)=C(C)N=C(C)/C1=C(\O)OC (centres undefined) | 11.5 µM | – |
| CCO/C(O)=C1\C(C)=NC(C)=C(C(=O)OC)C1c1ccccc1C(F)(F)F (centres undefined) | 20.7 µM | – |
| CCO/C(O)=C1/C(C)=NC(C)=C(C(=O)OCCSc2ccccc2)C1C (centres undefined) | 7.1 µM | – |
| COc1ccc(C2C=CNC=C2)cc1 | 71 µM | – |
| CCOC(=O)C1=C(C)NC(C)=C(C(=O)OC)C1c1cccc([N+](=O)[O-])c1 (centres undefined) [NITRENDIPINE] | 23 µM | Ki (Adenosine receptor A3 [5]): 8.3 µM; Ki (Adenosine receptor A1): 8.96 µM |
| CCOC(=O)C1=C(c2ccccc2)N=C(C)/C(=C(\O)OCC)C1C (stereo in doubt; 27) | 35.9 µM | Inhibition [4]: 17% |
| CCO/C(O)=C1\C(C)=NC(C)=C(C(=O)OC)C1C (stereo in doubt; 29) | 8.96 µM | – |
| CCO/C(O)=C1\C(C)=NC(C)=C(C(=O)OC)C1CC (centres undefined) | 9.56 µM | – |
| CCOC(=O)C1=C(c2ccccc2)N=C(C)/C(=C(\O)OCC)C1C (stereo in doubt; 30) | 28.4 µM | Inhibition [4]: < 10% |
| CCO/C(O)=C1\C(C)=NC(C)=C(C(=O)OC)C1CC(C)CCC=C(C)C (centres undefined) | 23.1 µM | – |
| CCOC(=O)C1=C(C)NC(C)=C(C(=O)OC)C1c1ccccc1 (centres undefined) | 2.74 µM | – |
| CCO/C(O)=C1\C(C)=NC(C)=C(C(=O)OC)C1C (stereo in doubt; 1) | 46.1 µM | – |
